Data from ChEMBL document CHEMBL1138547, “Synthesis, biological evaluation and 2D-QSAR analysis of benzoxazoles as antimicrobial agents” (2009).
Values after ≈ are worked out from the molar mass of the structure shown.

What was measured:
Assay type in all cases: functional
[1] = test system: Escherichia coli; assay: Antimicrobial activity against multidrug-resistant Escherichia coli after 24 hrs
Summary of the method: (§1)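 Twofold serial broth dilution in Mueller-Hinton broth. MHB was used both to dilute the bacterial suspension and for the twofold compound dilutions, giving 10^3 cfu/ml bacteria per well after inoculation. Solvent, medium and organism-only wells served as controls. Each organism was run in triplicate.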

[2] = test system: Staphylococcus aureus; assay: Antimicrobial activity against Staphylococcus aureus ATCC 25923 after 24 hrs; conditions: ATCC 25923, 24 h; summary of the method: as §1
[3] = test system: Klebsiella pneumoniae; assay: Antimicrobial activity against multidrug-resistant Klebsiella pneumoniae after 24 hrs; summary of the method: as §1
[4] = test system: Candida albicans; assay: Antimicrobial activity against Candida albicans ATCC 10231 after 24 to 48 hrs
Summary of the method: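 Twofold serial dilution following CLSI M27-A. Yeast suspension made at 10^4 cfu/ml by diluting a fresh culture at McFarland 0.5 (10^6 cfu/ml). Inoculated into the diluted compound, incubated at 35 °C in a humid chamber, read after 48 h. Triplicate in each run. MIC is the lowest concentration completely inhibiting macroscopic growth.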

[5] = test system: Bacillus subtilis; assay: Antimicrobial activity against Bacillus subtilis ATCC 6633 after 24 hrs; conditions: for MIC: Bacillus subtilis, ATCC 6633, 24 h
Summary of the method: (§2)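 MIC by twofold serial dilution in Mueller-Hinton broth (MHB); MHB also used to dilute the bacterial suspension. Wells held 10^3 cfu/ml bacteria after inoculation. Controls: 80% DMSO, 20% EtOH, methanol, DMSO, PBS, organism alone and medium alone. Triplicate in each run. MIC taken as the lowest concentration completely inhibiting macroscopic growth.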

[6] = test system: Pseudomonas aeruginosa; assay: Antimicrobial activity against Pseudomonas aeruginosa ATCC […] after 24 hrs; summary of the method: as §2
[7] = test system: Klebsiella pneumoniae; assay: Antimicrobial activity against Klebsiella pneumoniae RSHM 574 after 24 hrs; conditions: RSHM 574, 24 h; summary of the method: as §2
[8] = test system: Escherichia coli; assay: Antimicrobial activity against Escherichia coli ATCC 25922 after 24 hrs; conditions: ATCC 25922, 24 h; summary of the method: as §2
[9] = test system: Staphylococcus aureus; assay: Antimicrobial activity against multidrug-resistant Staphylococcus aureus after 24 hrs; summary of the method: as §1
[10] = test system: Bacillus subtilis; assay: Antimicrobial activity against ceftriazone-resistant Bacillus subtilis after 24 hrs; summary of the method: as §1
[11] = test system: Candida albicans; assay: Antimicrobial activity against multidrug-resistant Candida albicans isolates after 24 to 48 hrs
Summary of the method: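 Yeast broth microdilution following CLSI M27-A, with Sabouraud dextrose medium noted for antifungal assays. Fresh cultures at McFarland 0.5 (10^6 cfu/ml) were diluted to 10^4 cfu/ml and inoculated into twofold compound dilutions. Trays were incubated at 35 °C in a humid chamber and read at 48 h, in triplicate. MIC was the lowest concentration giving complete macroscopic growth inhibition.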

Row | Structure (SMILES) | MIC [1] [µg/mL] | MIC [2] [µg/mL] | MIC [3] [µg/mL] | MIC [4] [µg/mL] | log(1/C) [5] | MIC [5] [µg/mL] | MIC [6] [µg/mL] | MIC [7] [µg/mL] | MIC [8] [µg/mL] | MIC [9] [µg/mL] | MIC [10] [µg/mL] | MIC [11] [µg/mL]
1 | Nc1ccc2oc(-c3ccccc3)nc2c1 | 50 (≈ 238 µM) | 100 (≈ 476 µM) | 100 (≈ 476 µM) | 100 (≈ 476 µM) | 4.226 | 12.5 (≈ 59.5 µM) | 50 (≈ 238 µM) | 50 (≈ 238 µM) | 50 (≈ 238 µM) | 100 (≈ 476 µM) | 50 (≈ 238 µM) | 50 (≈ 238 µM)
2 | COc1ccc(-c2nc3cc(C)ccc3o2)c(OC)c1 |  |  |  |  | 4.032 |  |  |  |  |  |  | 
3 | Nc1ccc2nc(-c3ccc(F)cc3)oc2c1 | 100 (≈ 438 µM) | 100 (≈ 438 µM) | 100 (≈ 438 µM) | 50 (≈ 219 µM) | 3.659 | 50 (≈ 219 µM) | 50 (≈ 219 µM) | 50 (≈ 219 µM) | 50 (≈ 219 µM) | 100 (≈ 438 µM) | 50 (≈ 219 µM) | 50 (≈ 219 µM)
4 | CCc1ccc(-c2nc3cc([N+](=O)[O-])ccc3o2)cc1 | 100 (≈ 373 µM) | 100 (≈ 373 µM) | 100 (≈ 373 µM) | 50 (≈ 186 µM) | 3.73 | 50 (≈ 186 µM) | 50 (≈ 186 µM) | 50 (≈ 186 µM) | 50 (≈ 186 µM) | 100 (≈ 373 µM) | 25 (≈ 93.2 µM) | 100 (≈ 373 µM)
5 | Cc1ccc2oc(-c3ccc(Cl)cc3Cl)nc2c1 |  |  |  |  | 4.046 | 25 (≈ 89.9 µM) |  |  |  |  |  | 
6 | OC(Cn1cncn1)(Cn1cncn1)c1ccc(F)cc1F [FLUCONAZOLE] |  |  |  | 1 (≈ 3.27 µM) |  |  |  |  |  |  |  | 64 (≈ 209 µM)
7 | Cc1ccc(Cc2nc3cc(N)ccc3o2)cc1 | 50 (≈ 210 µM) | 100 (≈ 420 µM) | 100 (≈ 420 µM) | 100 (≈ 420 µM) | 4.28 | 12.5 (≈ 52.5 µM) | 50 (≈ 210 µM) | 50 (≈ 210 µM) | 50 (≈ 210 µM) | 100 (≈ 420 µM) | 25 (≈ 105 µM) | 50 (≈ 210 µM)
8 | O=[N+]([O-])c1ccc2oc(-c3ccc(F)cc3)nc2c1 | 100 (≈ 387 µM) | 100 (≈ 387 µM) | 100 (≈ 387 µM) | 50 (≈ 194 µM) | 3.713 | 50 (≈ 194 µM) | 50 (≈ 194 µM) | 50 (≈ 194 µM) | 50 (≈ 194 µM) | 100 (≈ 387 µM) | 25 (≈ 96.8 µM) | 100 (≈ 387 µM)
9 | O=[N+]([O-])c1ccc2nc(Cc3ccc(F)cc3)oc2c1 | 50 (≈ 184 µM) | 100 (≈ 367 µM) | 100 (≈ 367 µM) | 100 (≈ 367 µM) | 4.338 | 12.5 (≈ 45.9 µM) | 50 (≈ 184 µM) | 50 (≈ 184 µM) | 50 (≈ 184 µM) | 100 (≈ 367 µM) | 100 (≈ 367 µM) | 50 (≈ 184 µM)
10 | CC1(C)S[C@@H]2[C@H](NC(=O)[C@H](N)c3ccccc3)C(=O)N2[C@H]1C(=O)O.O.O.O [AMPICILLIN TRIHYDRATE] | 256 | 0.03 | 256 |  |  | 0.25 | 4100 | 2 | 8 | 2 | 8 | 
